# The source made the active and inactive calls. The rule behind the calls is not given here.
# Tests used:
# Candida albicans [1] = test: Antifungal activity against wild type Candida albicans SC5314 assessed as inhibition of fungal growth; format: functional
# Staphylococcus aureus = test: Antibacterial activity against Methicillin-resistant Staphylococcus aureus USA300 assessed as inhibition of bacterial growth; format: functional
# Escherichia coli [2] = test: Antibacterial activity against wild type Escherichia coli BW25113 assessed as inhibition of bacterial growth; format: functional
# Escherichia coli [3] = test: Antibacterial activity against Escherichia coli JW55031 harboring tolC mutant assessed as inhibition of bacterial growth; format: functional
# Clostridioides difficile = test: Antibacterial activity against Clostridium difficile ATCC BAA1870 assessed as inhibition of bacterial growth; format: functional
# [Candida] auris [4] = Antifungal activity against Candida auris 383 assessed as inhibition of fungal growth incubated for 24 hrs by broth microdilution method; format: functional; settings: Candidozyma auris
# How it was run: (§1)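 Clinical isolate; CLSI broth microdilution over a range of concentrations (media listed: RPMI 1640, MOPS, YPD). MIC taken as lowest concentration giving 50% growth inhibition after 24 h at 35 °C.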
# Candida albicans [5] = test: Antifungal activity against Candida albicans ATCC 10231 assessed as inhibition of fungal growth incubated for 24 hrs by broth microdilution method; format: functional
# How it was run: (§2)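 Broth microdilution per CLSI guidelines against clinical isolates, incubated at 35 °C for 24 h (Candida, Aspergillus) or 48 h (Cryptococcus). MIC was the lowest concentration giving 50% growth inhibition.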
# Cryptococcus neoformans [6] = test: Antifungal activity against Cryptococcus neoformans NR 48771 assessed as inhibition of fungal growth incubated for 48 hrs by broth microdilution method; format: functional
# How it was run: (§3)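 Clinical isolate; CLSI broth microdilution over a range of concentrations (media listed: RPMI 1640, MOPS, YPD). MIC read as lowest concentration inhibiting growth by 50% after 48 h incubation at 35 °C.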
# [7] = Antibacterial activity against Lactobacillus crispatus HM370 assessed as inhibition of bacterial growth; format: toxicity
# Pichia kudriavzevii [8] = test: Antifungal activity against Candida krusei ATCC 34135 assessed as inhibition of fungal growth incubated for 24 hrs by broth microdilution method; format: functional; how it was run: as §2
# Pichia kudriavzevii [9] = test: Antifungal activity against Candida krusei CAB 396420 assessed as inhibition of fungal growth incubated for 24 hrs by broth microdilution method; format: functional; how it was run: as §2
# Cryptococcus neoformans [10] = test: Antifungal activity against Cryptococcus neoformans NR 48770 assessed as inhibition of fungal growth incubated for 48 hrs by broth microdilution method; format: functional; how it was run: as §3
# Cryptococcus neoformans [11] = test: Antifungal activity against Cryptococcus neoformans NR 48773 assessed as inhibition of fungal growth incubated for 48 hrs by broth microdilution method; format: functional; how it was run: as §3
# Candida parapsilosis [12] = test: Antifungal activity against Candida parapsilosis CAB 502638 assessed as inhibition of fungal growth incubated for 24 hrs by broth microdilution method; format: functional; settings: Lodderomyces parapsilosis; how it was run: as §2
# [Candida] auris [13] = Antifungal activity against Candida auris 382 assessed as inhibition of fungal growth incubated for 24 hrs by broth microdilution method; format: functional; settings: Candidozyma auris; how it was run: as §1
# Nakaseomyces glabratus [14] = test: Antifungal activity against Candida glabrata ATCC 66032 assessed as inhibition of fungal growth incubated for 24 hrs by broth microdilution method; format: functional; how it was run: as §1
# [15] = Antibacterial activity against Lactobacillus casei HM334 assessed as inhibition of bacterial growth; format: toxicity; settings: lacticaseibacillus casei
# Cryptococcus neoformans [16] = test: Antifungal activity against Cryptococcus neoformans NR 41300 assessed as inhibition of fungal growth incubated for 48 hrs by broth microdilution method; format: functional; how it was run: as §3
# Cryptococcus neoformans [17] = test: Antifungal activity against Cryptococcus neoformans NR 48767 assessed as inhibition of fungal growth incubated for 48 hrs by broth microdilution method; format: functional; how it was run: as §3
# Vero = test: Cytotoxicity against African green monkey Vero cells assessed as inhibition of cell viability at 16 ug/ml incubated for 2 hrs by MTS assay; format: toxicity, cell-based; settings: chlorocebus sabaeus, dose 16 µg/ml
# [18] = Antifungal activity against Cryptococcus gattii NR 43213 assessed as inhibition of fungal growth incubated for 48 hrs by broth microdilution method; format: functional, Cryptococcus gattii VGI; how it was run: as §2
# Cryptococcus neoformans [19] = test: Antifungal activity against Cryptococcus neoformans NR 41298 assessed as inhibition of fungal growth incubated for 48 hrs by broth microdilution method; format: functional; how it was run: as §3
# Cryptococcus neoformans [20] = test: Antifungal activity against Cryptococcus neoformans NR 41299 assessed as inhibition of fungal growth incubated for 48 hrs by broth microdilution method; format: functional; how it was run: as §3
# Nakaseomyces glabratus [21] = test: Antifungal activity against Candida glabrata ATCC MYA2950 assessed as inhibition of fungal growth incubated for 24 hrs by broth microdilution method; format: functional; how it was run: as §1
# Candida parapsilosis [22] = test: Antifungal activity against Candida parapsilosis ATCC 22019 assessed as inhibition of fungal growth incubated for 24 hrs by broth microdilution method; format: functional; settings: Lodderomyces parapsilosis; how it was run: as §1
# Lactobacillus gasseri = test: Antibacterial activity against Lactobacillus gasseri HM400 assessed as inhibition of bacterial growth; format: toxicity, organism-based
# Candida albicans [23] = test: Antifungal activity against Candida albicans NR 29448 assessed as inhibition of fungal growth incubated for 24 hrs by broth microdilution method; format: functional; how it was run: as §1
# [24] = Antifungal activity against Cryptococcus gattii NR 43209 assessed as inhibition of fungal growth incubated for 48 hrs by broth microdilution method; format: functional, Cryptococcus gattii VGI; how it was run: as §2
# [25] = Antifungal activity against Cryptococcus gattii NR 43216 assessed as inhibition of fungal growth incubated for 48 hrs by broth microdilution method; format: functional, Cryptococcus gattii VGI; how it was run: as §2
# [26] = Antifungal activity against Cryptococcus gattii NR 43210 assessed as inhibition of fungal growth incubated for 48 hrs by broth microdilution method; format: functional, Cryptococcus gattii VGI; how it was run: as §2
# [27] = Cytotoxicity against African green monkey Vero cells assessed as cell viability at 8 ug/ml incubated for 2 hrs by MTS assay; format: toxicity, cell-based; settings: chlorocebus sabaeus, at 8 µg/mL, read-out: Activity
# How it was run: (§4)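 Vero cells were grown in MEM with 10% FBS, 1 mM sodium pyruvate and penicillin–streptomycin, then exposed to compounds for 2 h at 37 °C, 5% CO2, in triplicate. MTS was added for 3 h and OD490 read. Viability was expressed as % of DMSO-matched controls (mean ± SD).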
# [Candida] auris [28] = Antifungal activity against Candida auris 381 assessed as inhibition of fungal growth incubated for 24 hrs by broth microdilution method; format: functional; settings: Candidozyma auris; how it was run: as §1
# [29] = Antifungal activity against Cryptococcus gattii NR 43214 assessed as inhibition of fungal growth incubated for 48 hrs by broth microdilution method; format: functional, Cryptococcus gattii VGI; how it was run: as §2
# [30] = Cytotoxicity against African green monkey Vero cells assessed as inhibition of cell viability incubated for 2 hrs by MTS assay; format: toxicity, cell-based; settings: chlorocebus sabaeus; how it was run: as §4
# Cryptococcus neoformans [31] = test: Anti-cryptococcal activity against Cryptococcus neoformans NR 41300 infected in mouse J774 cells assessed as log reduction of intracellular fungal colony forming unit at 4 ug/ml measured after 24 hrs; format: functional; settings: dose 4 µg/ml
# How it was run: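 C. neoformans NR-41300 was grown 48 h in YPD, washed, and used to infect J774 macrophages at MOI ~100:1 for 1 h, followed by PBS washes. Compounds at 4 μg mL−1 (triplicate) were applied for 22 h at 37 °C, 5% CO2. Extracellular yeast were killed with amphotericin B 1 μg mL−1 for 1 h. Cells were lysed in 0.1% Triton X-100 and plated on YPD agar for 48 h at 37 °C; readout log10 CFU mL−1.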
# Cryptococcus neoformans [32] = test: Antibiofilm activity against Cryptococcus neoformans NR 41300 assessed as inhibition of biofilm formation at 0.5xMIC measured after 48 hrs by crystal violet staining based analysis; format: functional
# How it was run: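 Overnight C. neoformans was washed twice in PBS and adjusted to 105 cells per mL in RPMI. Cells were exposed to compound at 0.5 × MIC for 48 h at 35 °C. Biofilm was rinsed, dried, stained with 0.1% crystal violet, and the dye extracted with glacial acetic acid; OD595 readout.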
# Aspergillus fumigatus [33] = test: Antifungal activity against Aspergillus fumigatus NR 35303 assessed as inhibition of fungal growth incubated for 24 hrs by broth microdilution method; format: functional; how it was run: as §2
# Aspergillus fumigatus [34] = test: Antifungal activity against Aspergillus fumigatus NR 35304 assessed as inhibition of fungal growth incubated for 24 hrs by broth microdilution method; format: functional; how it was run: as §2
# [35] = Apparent permeability of the compound measured after 4 hrs by PAMPA assay; format: ADME
# How it was run: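 PAMPA: compound was placed in pH 6.5 donor buffer across a lipid-pretreated PVDF filter from pH 7.4 acceptor buffer, and incubated 4 h at ambient temperature. Donor and acceptor amounts at start and end were measured by UV absorbance to give apparent permeability.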
molecule,measurement,setting,value
Cc1nc(-c2ccc3ccccc3c2)sc1-c1nnc(NCCN)o1,MIC,Candida albicans [1],32 µg/mL
same,MIC,Staphylococcus aureus,32 µg/mL
same,MIC,Escherichia coli [2],> 64 µg/mL
same,MIC,Escherichia coli [3],64 µg/mL
same,MIC,Clostridioides difficile,64 µg/mL
Cc1nc(-c2ccc3ccccc3c2)sc1-c1nnc(N2CC[C@@H](N(C)C)C2)o1,MIC,Candida albicans [1],32 µg/mL
same,MIC,Staphylococcus aureus,4 µg/mL
same,MIC,Escherichia coli [2],> 64 µg/mL
same,MIC,Escherichia coli [3],32 µg/mL
same,MIC,Clostridioides difficile,16 µg/mL
CCNc1nnc(-c2sc(-c3ccc4ccccc4c3)nc2C)o1,MIC,Candida albicans [1],> 64 µg/mL
same,MIC,Staphylococcus aureus,64 µg/mL
same,MIC,Escherichia coli [2],> 64 µg/mL
same,MIC,Escherichia coli [3],64 µg/mL
same,MIC,Clostridioides difficile,64 µg/mL
C[C@@H]1[C@H](O)[C@@H](C)/C=C/C=C/C=C/C=C/C=C/C=C/C=C/[C@H](O[C@@H]2O[C@H](C)[C@@H](O)[C@H](N)[C@@H]2O)C[C@@H]2O[C@](O)(C[C@@H](O)C[C@@H](O)[C@H](O)CC[C@@H](O)C[C@@H](O)CC(=O)O[C@H]1C)C[C@H](O)[C@H]2C(=O)O [AMPHOTERICIN B],MIC,Candida albicans [1],1 µg/mL
same,MIC,[Candida] auris [4],1 µg/mL
same,MIC,Candida albicans [5],1 µg/mL
same,MIC,Cryptococcus neoformans [6],1 µg/mL
same,MIC,[7],> 128 µg/mL
same,MIC,Pichia kudriavzevii [8],2 µg/mL
same,MIC,Pichia kudriavzevii [9],2 µg/mL
same,MIC,Cryptococcus neoformans [10],1 µg/mL
same,MIC,Cryptococcus neoformans [11],1 µg/mL
same,MIC,Candida parapsilosis [12],0.5 µg/mL
same,MIC,[Candida] auris [13],1 µg/mL
same,MIC,Nakaseomyces glabratus [14],2 µg/mL
same,MIC,[15],> 128 µg/mL
same,MIC,Cryptococcus neoformans [16],1 µg/mL
same,MIC,Cryptococcus neoformans [17],1 µg/mL
same,Activity,Vero,Toxic
same,MIC,[18],1 µg/mL
same,MIC,Cryptococcus neoformans [19],1 µg/mL
same,MIC,Cryptococcus neoformans [20],1 µg/mL
same,MIC,Nakaseomyces glabratus [21],1 µg/mL
same,MIC,Candida parapsilosis [22],0.5 µg/mL
same,MIC,Lactobacillus gasseri,> 128 µg/mL
same,MIC,Candida albicans [23],1 µg/mL
same,MIC,[24],1 µg/mL
same,MIC,[25],1 µg/mL
same,MIC,[26],1 µg/mL
same,"viability at 2 h, 8 ug/ml",[27],58%
same,MIC,[Candida] auris [28],0.5 µg/mL
same,MIC,[29],1 µg/mL
same,CC50 at 2 h,[30],~8 µg/mL
OC(Cn1cncn1)(Cn1cncn1)c1ccc(F)cc1F [FLUCONAZOLE],MIC,Candida albicans [1],0.5 µg/mL
same,MIC,[Candida] auris [4],64 µg/mL
same,MIC,Candida albicans [5],1 µg/mL
same,MIC,Cryptococcus neoformans [6],2 µg/mL
same,MIC,[7],> 128 µg/mL
same,MIC,Pichia kudriavzevii [8],16 µg/mL
same,MIC,Pichia kudriavzevii [9],16 µg/mL
same,MIC,Cryptococcus neoformans [10],2 µg/mL
same,MIC,Cryptococcus neoformans [11],2 µg/mL
same,MIC,Candida parapsilosis [12],0.5 µg/mL
same,MIC,[Candida] auris [13],64 µg/mL
same,MIC,Nakaseomyces glabratus [14],8 µg/mL
same,MIC,[15],> 128 µg/mL
same,MIC,Cryptococcus neoformans [16],1 µg/mL
same,Activity,Cryptococcus neoformans [31],0.25 log10CFU/ml
same,MIC,Cryptococcus neoformans [17],1 µg/mL
same,MIC,[18],2 µg/mL
same,MIC,Cryptococcus neoformans [19],2 µg/mL
same,MIC,Cryptococcus neoformans [20],1 µg/mL
same,MIC,Nakaseomyces glabratus [21],16 µg/mL
same,MIC,Candida parapsilosis [22],1 µg/mL
same,MIC,Lactobacillus gasseri,> 128 µg/mL
same,MIC,Candida albicans [23],> 128 µg/mL
same,Activity,Cryptococcus neoformans [32],Active
same,MIC,[24],4 µg/mL
same,MIC,[25],2 µg/mL
same,MIC,[26],4 µg/mL
same,MIC,[Candida] auris [28],2 µg/mL
same,MIC,[29],1 µg/mL
CCC(C)n1ncn(-c2ccc(N3CCN(c4ccc(OCC5COC(Cn6cncn6)(c6ccc(Cl)cc6Cl)O5)cc4)CC3)cc2)c1=O (centres undefined) [ITRACONAZOLE],MIC,Aspergillus fumigatus [33],1 µg/mL
same,MIC,Aspergillus fumigatus [34],1 µg/mL
CC(C(=O)O)c1cccc(C(=O)c2ccccc2)c1 (centres undefined) [KETOPROFEN],Papp at 4 h,[35],10.2 ×10⁻⁶ cm/s
CC(=O)NC[C@H]1CN(c2ccc(N3CCOCC3)c(F)c2)C(=O)O1 [LINEZOLID],MIC,Staphylococcus aureus,1 µg/mL
same,MIC,Escherichia coli [2],> 64 µg/mL
same,MIC,Escherichia coli [3],8 µg/mL
same,MIC,Clostridioides difficile,1 µg/mL
CC(C)NCC(O)COc1cccc2ccccc12 (centres undefined) [PROPRANOLOL],Papp at 4 h,[35],76.6 ×10⁻⁶ cm/s
GENTAMICIN,MIC,Escherichia coli [2],< 0.5 µg/mL
same,MIC,Escherichia coli [3],< 0.5 µg/mL

# From ChEMBL document CHEMBL5329183, “Naphthylthiazoles: a class of broad-spectrum antifungals” (RSC Med Chem, 2023)
